The target in assay [1] is DNA topoisomerase 2-alpha (Homo sapiens) (UniProt P11388). The experiment in a line: Inhibition of human topoisomerase 2alpha-mediated relaxation of supercoiled pBR322 at 100 uM after 30 mins by electrophoresis analysis.
Another assay concerns KB. The experiment in a line: Cytotoxicity against human KB cells after 3 days by MTT assay. Type of assay: functional, cell-based. Conditions: 72 h. In a few lines:
(§1)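 Cells were cultured per supplier instructions at 2–4 × 10⁴ cells/well in medium with 10% (v/v) FBS, overnight at 37 °C under 5% CO₂. Compounds were then added, and after 3 days MTT was added to 0.5 mg/mL final for 4 h. Medium was replaced for solubilization with glycine pH 10.5. Doxorubicin was the positive control, and IC₅₀ values were derived.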
On the technique in general: Tetrazolium assays rely on reduction of a dye to a coloured formazan, in cell work by metabolically active cells.

The next assay relates to NCI-H187. The experiment in a line: Cytotoxicity against human NCI-H187 cells after 3 days by MTT assay. Type of assay: functional, cell-based. The settings on record: NCI-H187, 72 h. Summed up:
as §1

A further assay deals with SW-620. Briefly: Cytotoxicity against human SW620 cells after 3 days by MTT assay. Type of assay: functional, cell-based. The settings on record: SW-620, 72 h. Summed up:
as §1

Assay [2] in a line: Cytotoxicity against human KATO cells after 3 days by MTT assay. Type of assay: functional, cell-based. Conditions: 72 h. In a few lines:
as §1

The nature of assay [3]: Cytotoxicity against human ChaGo cells after 3 days by MTT assay. In kind it is functional, cell-based. The settings on record: 72 h. In a few lines: as §1
Another assay deals with BT-474. The experiment in a line: Cytotoxicity against human BT474 cells after 3 days by MTT assay. Type of assay: functional, cell-based. Conditions: BT-474, 72 h. In a few lines:
as §1

The next assay deals with HepG2. Briefly: Cytotoxicity against human HepG2 cells after 3 days by MTT assay. Conditions: HepG2, 72 h. Type of assay: functional, cell-based. In a few lines: as §1
The next assay concerns MCF7. Briefly: Cytotoxicity against human MCF7 cells after 3 days by MTT assay. In kind it is functional, cell-based. Conditions: MCF7, 72 h. In a few lines: as §1
Assay [4] relates to Nucleic Acid. Briefly: Binding affinity to calf thymus DNA assessed as increase in melting temperature (reference value: 56.4 degC). In kind it is nucleic-acid assay. The settings on record: Bos taurus.
Assay [5] deals with DNA topoisomerase 2-alpha (Homo sapiens) (UniProt P11388). Briefly: Inhibition of human topoisomerase 2alpha-mediated relaxation of supercoiled pBR322 at 20 uM after 30 mins by electrophoresis analysis.
Assay [6] concerns Nucleic Acid. The experiment in a line: Binding affinity to calf thymus DNA assessed as change in melting temperature. The settings on record: Bos taurus. Type of assay: nucleic-acid assay.

Sequence of DNA topoisomerase 2-alpha (Homo sapiens) (P11388 whole entry): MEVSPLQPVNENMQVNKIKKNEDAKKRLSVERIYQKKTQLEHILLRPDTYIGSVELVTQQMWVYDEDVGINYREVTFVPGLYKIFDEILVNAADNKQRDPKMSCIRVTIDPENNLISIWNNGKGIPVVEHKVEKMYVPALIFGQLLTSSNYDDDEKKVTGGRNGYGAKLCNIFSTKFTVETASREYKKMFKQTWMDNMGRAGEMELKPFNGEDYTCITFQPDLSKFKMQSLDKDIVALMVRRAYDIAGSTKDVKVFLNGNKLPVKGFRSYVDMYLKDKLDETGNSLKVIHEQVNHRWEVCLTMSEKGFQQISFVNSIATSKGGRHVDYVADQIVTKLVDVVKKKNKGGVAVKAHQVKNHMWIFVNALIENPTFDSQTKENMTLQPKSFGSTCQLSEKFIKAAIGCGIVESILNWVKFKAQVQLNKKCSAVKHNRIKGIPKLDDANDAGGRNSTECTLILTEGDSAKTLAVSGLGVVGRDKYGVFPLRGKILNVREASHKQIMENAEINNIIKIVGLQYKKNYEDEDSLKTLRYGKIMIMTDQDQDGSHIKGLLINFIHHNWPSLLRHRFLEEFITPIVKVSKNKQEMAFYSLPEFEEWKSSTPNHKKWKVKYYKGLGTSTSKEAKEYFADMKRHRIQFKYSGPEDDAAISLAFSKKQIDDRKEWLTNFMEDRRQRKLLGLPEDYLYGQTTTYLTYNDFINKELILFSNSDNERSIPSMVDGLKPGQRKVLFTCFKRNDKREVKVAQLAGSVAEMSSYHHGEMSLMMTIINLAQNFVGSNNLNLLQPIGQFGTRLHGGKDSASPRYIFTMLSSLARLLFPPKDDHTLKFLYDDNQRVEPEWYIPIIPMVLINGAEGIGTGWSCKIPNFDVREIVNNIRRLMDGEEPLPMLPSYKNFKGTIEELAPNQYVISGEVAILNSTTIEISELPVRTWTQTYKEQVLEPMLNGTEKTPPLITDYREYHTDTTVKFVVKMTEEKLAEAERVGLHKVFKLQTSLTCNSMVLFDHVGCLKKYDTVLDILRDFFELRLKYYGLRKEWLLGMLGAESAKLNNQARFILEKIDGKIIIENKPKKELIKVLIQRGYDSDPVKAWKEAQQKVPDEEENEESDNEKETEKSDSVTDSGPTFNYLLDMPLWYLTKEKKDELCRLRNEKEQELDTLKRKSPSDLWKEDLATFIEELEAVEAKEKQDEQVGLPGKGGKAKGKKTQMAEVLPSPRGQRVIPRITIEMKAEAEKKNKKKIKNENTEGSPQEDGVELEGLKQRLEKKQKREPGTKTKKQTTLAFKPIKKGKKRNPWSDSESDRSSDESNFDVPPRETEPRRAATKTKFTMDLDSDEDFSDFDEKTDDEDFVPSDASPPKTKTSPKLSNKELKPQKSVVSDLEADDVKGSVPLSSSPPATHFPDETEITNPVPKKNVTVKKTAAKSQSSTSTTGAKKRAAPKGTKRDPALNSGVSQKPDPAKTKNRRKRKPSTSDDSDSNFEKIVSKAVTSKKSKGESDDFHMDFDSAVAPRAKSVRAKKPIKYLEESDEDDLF

Consider `COc1cc(OCC(O)CNCC(O)c2ccccc2)c2c(c1)O[C@@H]1COc3cc(OC)c(OC)cc3[C@]1(O)C2=O` (mixture of isomers), for which the inhibition (as a rule, the change of the read-out against control, counted positive when it falls) in assay [1] was 60.4%. In addition, the IC50 (commonly the midpoint of a concentration-inhibition curve) was 46.4 µM in the assay with KB; 22.1 µM in the assay on NCI-H187; greater than 100 µM with SW-620; greater than 100 µM in assay [2]; greater than 100 µM in assay [3]; greater than 100 µM with BT-474. The same compound gave an IC50 in the assay with HepG2 greater than 100 µM.

Consider `COCC(O)COc1cc(OC)cc2c1C(=O)[C@@]1(O)c3cc(OC)c(OC)cc3OC[C@H]1O2` (mixture of isomers), for which the inhibition in assay [1] came to 58.4%. For the same compound, the IC50 is 46.9 µM in the assay on KB; greater than 100 µM with MCF7; 11.7 µM with NCI-H187; greater than 100 µM with SW-620; greater than 100 µM in assay [2]; greater than 100 µM in assay [3]. For the same compound, the IC50 in the assay on BT-474 and in the assay on HepG2 was greater than 100 µM each time.

`COc1cc(OCC(O)CNCCc2ccccc2)c2c(c1)O[C@@H]1COc3cc(OC)c(OC)cc3[C@]1(O)C2=O` (mixture of isomers): the inhibition in assay [1] was 66.7%. The IC50 in the assay with KB was 23.5 µM; in the assay on MCF7, 3.05 µM; in the assay with NCI-H187, 13.6 µM; in the assay with SW-620, greater than 100 µM; in [2], greater than 100 µM; in assay [3], greater than 100 µM. The IC50 with BT-474 and with HepG2 was greater than 100 µM throughout.

As for `COc1cc(OCC(O)CCl)c2c(c1)O[C@@H]1COc3cc(OC)c(OC)cc3[C@]1(O)C2=O` (mixture of isomers), the inhibition in [1] is 58.3%. For the same compound, the IC50 in the assay with KB is 14.8 µM; in the assay with MCF7, 24.9 µM; in the assay on NCI-H187 it was 6.61 µM; in the assay on SW-620, 1.09 µM; in assay [2], 1.09 µM; in [3], greater than 100 µM. Besides, the values for the IC50 in the assay with BT-474 and with HepG2 were 1.57 µM and 0.81 µM, respectively.

Turning to `COc1cc(O)c2c(c1)O[C@@H]1COc3cc(OC)c(OC)cc3[C@]1(O)C2=O`, the inhibition in assay [1] turned out to be 72.1%. Also, the IC50 was 13.3 µM in the assay on KB; 23.7 µM with MCF7; 3.12 µM in the assay on NCI-H187; greater than 100 µM in the assay with SW-620; greater than 100 µM in assay [2]; greater than 100 µM in assay [3]. Also, the IC50 with BT-474 and in the assay on HepG2 was greater than 100 µM throughout. In the assay with Nucleic Acid [4], the Tm came out at 57.3 °C.

Consider `COc1cc(OCC(O)CN2CCOCC2)c2c(c1)O[C@@H]1COc3cc(OC)c(OC)cc3[C@]1(O)C2=O` (mixture of isomers), for which the inhibition is 93.5% in assay [1] and 47.1% in [5]. Moreover, the IC50 in the assay on KB is 26.5 µM; in the assay on MCF7, 31.7 µM; with NCI-H187 it was 2.93 µM; in the assay on SW-620 it was 0.73 µM; in assay [2], greater than 100 µM; in [3], 0.61 µM. Also, the figures for the IC50 in the assay with BT-474 and in the assay on HepG2 were 0.34 µM and 0.61 µM, respectively. In addition, the Tm in the assay on Nucleic Acid [4] is 65.1 °C. Besides, the ΔTm (commonly the change in melting temperature against a reference sample) in the assay on Nucleic Acid [6] turned out to be 7.8 °C.

As for `COc1cc(OCC(O)CNCCN2CCOCC2)c2c(c1)O[C@@H]1COc3cc(OC)c(OC)cc3[C@]1(O)C2=O` (mixture of isomers), the inhibition in assay [1] came to 77.1%. For the same compound, the IC50 in the assay with KB was 26.3 µM; in the assay on MCF7, 36.8 µM; in the assay on NCI-H187, 4.7 µM; in the assay with SW-620, 0.54 µM; in assay [2] it was 1.94 µM; in assay [3], 40.2 µM. In addition, the IC50 in the assay on BT-474 came to 0.45 µM; with HepG2, 0.56 µM. In the assay on Nucleic Acid [4], the Tm stood at 66.1 °C. Further, the shift in melting temperature (ΔTm) in the assay on Nucleic Acid [6] is 8.8 °C.

In assay [1], `COc1cc(OCC(O)CNCc2ccccc2)c2c(c1)O[C@@H]1COc3cc(OC)c(OC)cc3[C@]1(O)C2=O` (mixture of isomers) showed an inhibition of 81.7%. Besides, the half-inhibitory concentration (IC50) in the assay with KB came to 32.3 µM; in the assay with MCF7, 34.6 µM; in the assay on NCI-H187, 35.5 µM; in the assay on SW-620, 0.59 µM; in assay [2], 0.67 µM; in assay [3], 31 µM. Moreover, the IC50 with BT-474 amounted to 0.62 µM; in the assay with HepG2, 0.72 µM. In the assay with Nucleic Acid [4], the Tm worked out at 68 °C. In addition, in the assay with Nucleic Acid [6], the ΔTm is 10.7 °C.

Consider `COc1cc(OCC2CO2)c2c(c1)O[C@@H]1COc3cc(OC)c(OC)cc3[C@]1(O)C2=O` (mixture of isomers), for which, in [1], the inhibition came to 68.3%. Also, the IC50 with KB is 32.9 µM; in the assay on MCF7, 5.63 µM; in the assay with NCI-H187, 27.8 µM; in the assay on SW-620, 0.38 µM; in [2] it was 0.63 µM; in assay [3] it was 0.57 µM. The IC50 in the assay with BT-474 is 0.45 µM; in the assay with HepG2, 0.55 µM. Also, the Tm in the assay with Nucleic Acid [4] turned out to be 59.3 °C. The ΔTm with Nucleic Acid [6] turned out to be 2 °C.

Compound `COc1cccc2c1C(=O)c1c(O)c3c(c(O)c1C2=O)C[C@@](O)(C(=O)CO)C[C@@H]3O[C@H]1C[C@H](N)[C@H](O)[C@H](C)O1` [DOXORUBICIN] registered an inhibition in assay [1] of 72.1%. Besides, the IC50 was determined as 2.01 µM in the assay with KB; 0.03 µM with NCI-H187; 0.23 µM with SW-620; 0.33 µM in assay [2]; 0.83 µM in assay [3]; 0.07 µM in the assay on BT-474. The compound also returned an IC50 in the assay on HepG2 of 0.26 µM.

For `COc1cc(OCC(O)CN(CCO)CCO)c2c(c1)O[C@@H]1COc3cc(OC)c(OC)cc3[C@]1(O)C2=O` (stereo not given in full), in assay [1], the inhibition was determined as 49.1%. Also, the IC50 (in the assay on KB; in the assay on MCF7; in the assay on NCI-H187; in the assay on SW-620; in assay [2]; in [3]) was greater than 100 µM throughout. In addition, the IC50 with BT-474 and with HepG2 was greater than 100 µM each time.

`COc1cc(OCC(O)CN2CCC(=O)CC2)c2c(c1)O[C@@H]1COc3cc(OC)c(OC)cc3[C@]1(O)C2=O` (mixture of isomers) had an inhibition in assay [1] of 54.2%. In addition, the IC50 with KB is greater than 100 µM; in the assay with MCF7 it was 48.6 µM; in the assay with NCI-H187 it was greater than 100 µM; in the assay on SW-620, greater than 100 µM; in assay [2], greater than 100 µM; in assay [3], greater than 100 µM. The IC50 with BT-474 and with HepG2 was greater than 100 µM in each case.

In the case of `COc1cc(OCC(O)CO)c2c(c1)O[C@@H]1COc3cc(OC)c(OC)cc3[C@]1(O)C2=O` (mixture of isomers), in assay [1], the inhibition turned out to be 38.8%. Further, the IC50 with KB was 13.4 µM; with MCF7 it was greater than 100 µM; with NCI-H187, 13.9 µM; in the assay on SW-620, 8.04 µM; in assay [2], greater than 100 µM; in assay [3], greater than 100 µM. Besides, the IC50 in the assay on BT-474 and in the assay on HepG2 was greater than 100 µM in each case.

These data come from ChEMBL document CHEMBL1806460, “Synthesis of rotenoid derivatives with cytotoxic and topoisomerase II inhibitory activities” (Bioorg Med Chem Lett, 2011).
